Laboratory results: ChEMBL document CHEMBL1141808, “Polymethoxylated flavones derived from citrus suppress tumor necrosis factor-alpha expression by human monocytes” (J Nat Prod, 1999)
Activity calls are given as the source filed them. No cut-off for these calls is given here.

Assays:
Monocyte [1] = assay: Inhibition of TNFalpha expression in LPS-stimulated human monocytes treated 30 mins before LPS challenge measured after 14 hrs by ELISA; type: functional, cell-based
Outline: (§1)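 Human PBMC at 4 × 10^6/mL in DMEM with 30% FCS, glutamine and pen/strep were allowed to adhere for 2 h at 37 °C and 5% CO2. Nonadherent lymphocytes were washed off. Adherent monocytes were preincubated 30 min with graded compound concentrations, then stimulated with LPS. After 14 h, supernatants were assayed by ELISA. Values are percent of compound-free cultures, as means ± SE from three donors.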

[2] = Cytotoxicity against human monocytes assessed as depletion of cellular LDH activity; type: cell-based; design: concentration or dose not given beside the values; conditions: monocyte
Outline: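 Viability was taken from the LPS-stimulated adherent monocyte cultures after 14 h, lysed in 1% NP40 in PBS. LDH in the lysate was measured in 50 mM sodium pyrophosphate pH 8.9 with 50 mM lactic acid and 4 mg/mL NAD. The rate of NADH formation was read at 340 nm at room temperature. More than 20% depletion was counted as cytotoxic.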

[3] = target: T1, Phosphodiesterase 4 (Homo sapiens) (UniProt P27815+Q08499+Q07343+Q08493); assay: Inhibition of PDE4 in human monocytes assessed as elevation of cytosolic cAMP level at 100 uM treated for 30 mins assessed per 10^7 cells by EIA; type: cell-based
Outline: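 Elutriated human monocytes at 5 × 10^6/mL in complete medium (30% FCS) were precultured 2 h at 37 °C and 5% CO2. They were then exposed for 30 min to 100 µM flavone or 200 µM IBMX. Cells were lysed in cold 10 mM HEPES pH 7.6 with 1% NP40. cAMP was isolated on SAX columns, eluted with methanol/0.01 M HCl, dried, and quantified by EIA as pmol/10^7 cells.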

[4] = target: T1, Phosphodiesterase 4 (Homo sapiens); assay: Inhibition of PDE4 in human U937 cells assessed as inhibition of cAMP hydrolysis at 11 uM by SPA; type: cell-based; conditions: U-937
Outline: (§2)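 PDE, mostly type IV by isoform-inhibitor sensitivity, was semipurified from U937 cells. cAMP hydrolysis was measured by scintillation proximity assay across graded compound concentrations. Rates were expressed as percent of flavonoid-free control, and the concentration giving 50% inhibition was reported.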

Monocyte [5] = assay: Inhibition of IL1-beta expression in LPS-stimulated human monocytes at 100 uM treated 30 mins before LPS challenge measured after 14 hrs by ELISA; type: functional
Outline: (§3)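 Monocyte cultures were held 14 h in medium alone, with 20 ng/mL LPS alone, or with LPS plus 100 µM compound. IBMX served as reference. TNFα, IL-6, IL-8, IL-10 and MIP-1α were measured in supernatants by ELISA, and IL-1β in cell lysates made with 1% NP40 in PBS. Significance versus LPS alone was set at p < 0.05.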

Monocyte [6] = assay: Inhibition of TNFalpha mRNA expression in LPS-stimulated human monocytes treated 30 mins before LPS challenge measured after 90 mins by RT-PCR; type: functional, cell-based
Outline: (§4)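 Elutriated monocytes at 5 × 10^6/mL in complete medium were preincubated 30 min at 37 °C with graded compound concentrations. They were then stimulated with 20 ng/mL LPS for 90 min. Total RNA was isolated with RNAzol. TNFα and IL-1β mRNA were measured by RT-PCR with [α-32P]dCTP, relative to GAPDH.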

Monocyte [7] = assay: Increase in IL6 expression in LPS-stimulated human monocytes at 100 uM treated 30 mins before LPS challenge measured after 14 hrs by ELISA; type: functional; outline: as §3
Monocyte [8] = assay: Inhibition of IL10 expression in LPS-stimulated human monocytes at 100 uM treated 30 mins before LPS challenge measured after 14 hrs by ELISA; type: functional; outline: as §3
[9] = target: T1, Phosphodiesterase 4 (Homo sapiens); assay: Inhibition of PDE4 in human U937 cells assessed as inhibition of cAMP hydrolysis at 2 uM by SPA; type: cell-based; conditions: U-937; outline: as §2
Monocyte [10] = assay: Inhibition of MIP1alpha expression in LPS-stimulated human monocytes treated 30 mins before LPS challenge measured after 14 hrs by ELISA; type: functional, cell-based; outline: as §1
Monocyte [11] = assay: Inhibition of IL6 expression in LPS-stimulated human monocytes at 100 uM treated 30 mins before LPS challenge measured after 14 hrs by ELISA; type: functional; outline: as §3
Monocyte [12] = assay: Inhibition of MIP1alpha expression in LPS-stimulated human monocytes at 100 uM treated 30 mins before LPS challenge measured after 14 hrs by ELISA; type: functional; outline: as §3
Monocyte [13] = assay: Inhibition of TNFalpha expression in LPS-stimulated human monocytes at 100 uM treated 30 mins before LPS challenge measured after 14 hrs by ELISA; type: functional; outline: as §3
Monocyte [14] = assay: Inhibition of IL10 expression in LPS-stimulated human monocytes treated 30 mins before LPS challenge measured after 14 hrs by ELISA; type: functional, cell-based; outline: as §1
Monocyte [15] = assay: Inhibition of IL8 expression in LPS-stimulated human monocytes at 100 uM treated 30 mins before LPS challenge measured after 14 hrs by ELISA; type: functional; outline: as §3
Monocyte [16] = assay: Inhibition of IL1-beta mRNA expression in LPS-stimulated human monocytes treated 30 mins before LPS challenge measured after 90 mins by RT-PCR; type: functional, cell-based; outline: as §4
[17] = target: T1, Phosphodiesterase 4 (Homo sapiens); assay: Inhibition of PDE4 in human U937 cells assessed as inhibition of cAMP hydrolysis at 16 uM by SPA; type: cell-based; conditions: U-937; outline: as §2

Structure (SMILES) | IC50 (Monocyte [1]) [µM] | Activity (Monocyte [1]) | Activity [2] | other results
O=c1cc(-c2ccccc2)oc2cc(O)ccc12 [7-HYDROXYFLAVONE] |  | inactive | Non-toxic | 
O=c1c(O)c(-c2ccc(O)c(O)c2)oc2cc(O)ccc12 [FISETIN] |  | inactive | Non-toxic | 
Oc1cc(O)c2c(c1)O[C@H](c1ccc(O)c(O)c1)[C@@H](O)C2 [CATECHIN] |  |  | Non-toxic | 
O=c1cc(-c2ccccc2)oc2cc(O)c(O)c(O)c12 [BAICALEIN] |  | inactive | Non-toxic | 
O=c1c(O)c(-c2ccccc2)oc2cc(O)cc(O)c12 [GALANGIN] |  | inactive | Non-toxic | 
COc1ccc([C@@H]2CC(=O)c3c(O)cc(O)cc3O2)cc1O |  | inactive |  | 
C[C@@H]1O[C@@H](O[C@H]2[C@H](Oc3cc(O)c4c(c3)O[C@H](c3ccc(O)cc3)CC4=O)O[C@H](CO)[C@@H](O)[C@@H]2O)[C@H](O)[C@H](O)[C@H]1O [NARINGIN] | > 200 |  | Non-toxic | 
O=c1cc(-c2ccccc2)oc2cc(O)cc(O)c12 [CHRYSIN] |  | inactive | Non-toxic | 
O=c1c(O)c(-c2cc(O)c(O)c(O)c2)oc2cc(O)cc(O)c12 [MYRICETIN] |  | inactive | Non-toxic | Activity [3]: 3.7 pmol; inhibition [17]: 50%
O=C1CC(c2ccccc2)Oc2ccccc21 (stereo unspecified) [FLAVANONE] |  | inactive | Non-toxic | 
O=c1c(O)c(-c2ccccc2)oc2ccccc12 [FLAVONOL] |  | inactive | Non-toxic | 
O=c1c(O)c(-c2ccc(O)c(O)c2)oc2c(O)c(O)cc(O)c12 [GOSSYPETIN] |  | inactive | Non-toxic | 
C[C@@H]1O[C@@H](OC[C@H]2O[C@@H](Oc3c(-c4ccc(O)cc4)oc4cc(O[C@@H]5O[C@@H](C)[C@H](O)[C@@H](O)[C@H]5O)cc(O)c4c3=O)[C@H](O)[C@@H](O)[C@@H]2O)[C@H](O)[C@H](O)[C@H]1O |  | inactive | Non-toxic | 
O=C1C[C@@H](c2ccc(O)c(O)c2)Oc2cc(O)cc(O)c21 [ERIODICTYOL] |  | inactive | Non-toxic | 
O=c1c(O)c(-c2ccc(O)c(O)c2)oc2cc(O)cc(O)c12 [QUERCETIN] | 120 |  | > 20% | 
Oc1cc(O)c2c(c1)O[C@H](c1ccc(O)c(O)c1)[C@H](O)C2 [(-)-EPICATECHIN] |  | inactive | Non-toxic | 
CC(C)Cn1c(=O)n(C)c(=O)c2nc[nH]c21 [ISOBUTYLMETHYLXANTHINE] |  |  |  | Activity (Monocyte [5]): 99.1 ng/mL; Activity (Monocyte [8]): 0.651 ng/mL; Activity (Monocyte [11]): 79.7 ng/mL; Activity (Monocyte [12]): 33.2 ng/mL; Activity (Monocyte [13]): 10.9 ng/mL; Activity (Monocyte [15]): 335 ng/mL
COc1ccc(-c2cc(=O)c3c(OC)c(OC)c(OC)cc3o2)cc1 | 22 |  |  | 
Oc1cc(O)c2c(c1)OC(c1ccc(O)c(O)c1)C(O)C2 (stereo unspecified) |  | inactive |  | 

Further lines, with some results ahead:

IC50 (Monocyte [1]) [µM] | Structure (SMILES) | Activity (Monocyte [1]) | Activity [2] | other results
166 | O=c1cc(-c2ccccc2)oc2ccccc12 [FLAVONE] |  |  | Activity [3]: 3.6 pmol; inhibition [4]: 50%
22 | COc1cc(O)c2c(=O)c(O)c(-c3ccc(O)c(O)c3)oc2c1 [RHAMNETIN] |  | > 20% | 
10 | COc1ccc(-c2oc3c(OC)c(OC)c(OC)c(O)c3c(=O)c2OC)cc1OC |  |  | 
10 | COc1ccc(-c2cc(=O)c3c(OC)c(OC)c(OC)c(OC)c3o2)cc1OC [NOBILETIN] |  |  | 
22 | COc1ccc(-c2cc(=O)c3c(O)cc(O)cc3o2)cc1 [ACACETIN] |  | > 20% | 
67 | COc1cc(-c2oc3c(OC)c(O)cc(O)c3c(=O)c2O)ccc1O [LIMOCITRIN] |  | > 20% | 
8 | COc1ccc(-c2cc(=O)c3c(OC)c(OC)c(OC)cc3o2)cc1OC [SINENSETIN] |  |  | 
5 | COc1ccc(-c2oc3c(OC)c(OC)c(OC)c(OC)c3c(=O)c2OC)cc1OC [3,5,6,7,8,3',4'-HEPTAMETHOXYFLAVONE] |  |  | Activity (Monocyte [5]): inactive; Activity (Monocyte [5]; record 2): 62.9 ng/mL; Activity (Monocyte [6]): Active; Activity [3]: 5.7 pmol; Activity (Monocyte [7]): 30%; Activity (Monocyte [8]): 0.269 ng/mL; inhibition [9]: 50%; IC50 (Monocyte [10]): 7.3 µM; Activity (Monocyte [11]): inactive; Activity (Monocyte [11]; record 2): 90 ng/mL; Activity (Monocyte [12]): 49.2 ng/mL; Activity (Monocyte [13]): 9.7 ng/mL; IC50 (Monocyte [14]): 12.3 µM; Activity (Monocyte [15]): inactive; Activity (Monocyte [15]; record 2): 307 ng/mL; Activity (Monocyte [16]): inactive
22 | COc1cc(-c2cc(=O)c3c(O)cc(O)cc3o2)ccc1O [CHRYSOERIOL] |  |  | 
25 | COc1ccc(-c2cc(=O)c3c(OC)c(OC)ccc3o2)cc1OC |  |  | 
> 200 | COc1ccc(-c2cc(=O)c3c(O)cc(O[C@@H]4O[C@H](CO[C@@H]5O[C@@H](C)[C@H](O)[C@@H](O)[C@H]5O)[C@@H](O)[C@H](O)[C@H]4O)cc3o2)cc1O [DIOSMIN] |  | Non-toxic | 
16 | COc1ccc(-c2cc(=O)c3c(OC)cc(OC)c(OC)c3o2)cc1OC |  |  | 
30 | COc1ccc(-c2cc(=O)c3c(OC)c(OC)c(OC)c(OC)c3o2)cc1 [TANGERETIN] |  |  | 
47 | COc1c(-c2ccc(O)c(O)c2)oc2cc(O)cc(O)c2c1=O [3-O-METHYLQUERCETIN] |  |  | 
20 | O=c1c(O)c(-c2ccc(O)cc2)oc2cc(O)cc(O)c12 [KAEMPFEROL] |  | > 20% | 
20 | O=c1cc(-c2ccc(O)cc2)oc2cc(O)cc(O)c12 [APIGENIN] |  | > 20% | 
> 200 | COc1ccc([C@@H]2CC(=O)c3c(O)cc(O[C@@H]4O[C@H](CO[C@@H]5O[C@@H](C)[C@H](O)[C@@H](O)[C@H]5O)[C@@H](O)[C@H](O)[C@H]4O)cc3O2)cc1O [HESPERIDIN] |  | Non-toxic | 
> 200 | C[C@@H]1O[C@@H](OC[C@H]2O[C@@H](Oc3cc(O)c4c(c3)O[C@H](c3ccc(O)cc3)CC4=O)[C@H](O)[C@@H](O)[C@@H]2O)[C@H](O)[C@H](O)[C@H]1O [NARIRUTIN] |  | Non-toxic | 
5 | COc1ccc(-c2cc(=O)c3c(O)c(OC)c(OC)c(OC)c3o2)cc1OC [5-DEMETHYLNOBILETIN] |  |  | 
20 | COc1cc(-c2cc(=O)c3c(OC)c(OC)c(OC)cc3o2)cc(OC)c1OC |  |  | 
